Read-outs that look alike come from different tables or passages of the source.

Data set [1] can be described thus: Stability in human serum measured by mass spectrometry. In kind it is in vitro ADME. As to conditions: 25% human serum in PBS. An outline of the steps:
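Peptide at 10 μM was incubated in 25% human serum in PBS at 37 °C. Aliquots were taken at 0, 2.5, 5, 10, 20, 40 and 60 min into 0.2% formic acid (1:4) containing an internal standard and held at 4 °C. Peptide abundance relative to the internal standard was measured by mass spectrometry and plotted against incubation time.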

The next data set concerns the target PCNA (Homo sapiens, UniProt P12004). Nature of the data set: Isothermal titration calorimetry. In kind it is binding. Particulars: ITC, pH 7.4, 25 °C, mean ± SEM of n = 3. A digest of the protocol:
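His6-tagged PCNA (HRV 3C site) was IPTG-induced at 37 °C, then purified by Ni-NTA and Superdex 200 SEC. Protein was buffer-exchanged into 20 mM sodium phosphate, 0–500 mM NaCl, 1 mM TCEP, pH 7.4, with peptides dissolved in the same buffer. PCNA was in the cell, peptide in the syringe; 25 °C, 750 rpm stirring. Data were fitted to a one-set-of-sites model; triplicates, SEM.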
For orientation: Isothermal titration calorimetry measures the heat released or taken up as one component is titrated into another.

For data set [2], the target named is T1, proliferating cell nuclear antigen (PCNA) (UniProt P12004 1-261). Nature of the data set: ITC.
T1 sequence (P12004 whole entry): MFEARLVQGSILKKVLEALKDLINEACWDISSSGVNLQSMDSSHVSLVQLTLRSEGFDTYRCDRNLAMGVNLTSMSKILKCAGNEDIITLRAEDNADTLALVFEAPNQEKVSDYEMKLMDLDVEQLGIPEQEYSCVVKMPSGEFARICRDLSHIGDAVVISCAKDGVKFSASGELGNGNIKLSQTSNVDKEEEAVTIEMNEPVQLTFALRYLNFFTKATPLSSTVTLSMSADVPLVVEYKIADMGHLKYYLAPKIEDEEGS
Data set [3] addresses T1, proliferating cell nuclear antigen …. Nature of the data set: ITC. The source holds these as a separate data set.
Data set [4] shares this target. In words: ITC. This is another data set of the same source.
Data set [5] shares this target. Nature of the data set: ITC. This is another data set of the same source.
Data set [6] shares this target. In words: ITC. The source holds these as a separate data set.
Data set [7] has the same target. Nature of the data set: ITC. The source holds these as a separate data set.

PCNA, sequence (P12004 whole entry): as above

The molecule `CSCC[C@H](NC(=O)[C@H](CO)NC(=O)[C@@H](NC(=O)[C@H](CCC(N)=O)NC(=O)[C@H](CCCNC(=N)N)NC(=O)[C@H](CCCNC(=N)N)NC(=O)[C@H](CCCCN)NC(=O)[C@H](CCCNC(=N)N)NC(C)=O)[C@@H](C)O)C(=O)N[C@H](C(=O)N[C@@H](CC(=O)O)C(=O)N[C@@H](Cc1ccccc1)C(=O)N[C@@H](Cc1ccc(O)cc1)C(=O)N[C@@H](Cc1c[nH]cn1)C(=O)N[C@@H](CO)C(=O)N[C@@H](CCCCN)C(=O)N[C@@H](CCCNC(=N)N)C(=O)N[C@@H](CCCNC(=N)N)C(N)=O)[C@@H](C)O` [p21_140–156] displayed a half-life at 10 μM in data set [1] of approximately 11 min.
In the case of Ac-KKKKQTSMTDFYHSKKK-NH2 [p21All–K], the “N (binding stoichiometry)” value on PCNA (100 mM NaCl) is reported as 0.92 ± 0.01; at PCNA (200 mM NaCl), 0.75 ± 0.02; at PCNA (300 mM NaCl), 0.71 ± 0.02; on PCNA (400 mM NaCl) it was 0.80 ± 0.02. The ΔH at PCNA (100 mM NaCl) was -68 ± 2 kJ/mol; on PCNA (200 mM NaCl) it was -74 ± 4 kJ/mol; at PCNA (300 mM NaCl) it was -80 ± 3 kJ/mol; on PCNA (400 mM NaCl), -76 ± 3 kJ/mol. Also, the “−TΔS” value at PCNA (100 mM NaCl) was 28 ± 2 kJ/mol; at PCNA (200 mM NaCl), 37 ± 4 kJ/mol; at PCNA (300 mM NaCl), 41 ± 3 kJ/mol; on PCNA (400 mM NaCl), 41 ± 4 kJ/mol.
Regarding Ac-KRKKQTSMTDFYHSRKK-NH2 [p21SWAP], the “N (binding stoichiometry)” value on PCNA (100 mM NaCl) stood at 0.95 ± 0.04; at PCNA (200 mM NaCl), 0.79 ± 0.09; at PCNA (300 mM NaCl), 0.82 ± 0.04; at PCNA (400 mM NaCl) it was 0.79 ± 0.01. Besides, the ΔH at PCNA (100 mM NaCl) was -60.8 ± 0.9 kJ/mol; on PCNA (200 mM NaCl), -76 ± 2 kJ/mol; at PCNA (300 mM NaCl), -72 ± 4 kJ/mol; at PCNA (400 mM NaCl) it was -74 ± 2 kJ/mol. The “−TΔS” value at PCNA (100 mM NaCl) stood at 20.5 ± 0.9 kJ/mol; on PCNA (200 mM NaCl) it was 38 ± 2 kJ/mol; at PCNA (300 mM NaCl), 36 ± 4 kJ/mol; at PCNA (400 mM NaCl), 38 ± 2 kJ/mol.
In the case of Ac-RRRRQTSMTDFYHSRRR-NH2 [p21All–R], the “N (binding stoichiometry)” value on PCNA (100 mM NaCl) turned out to be 0.80 ± 0.05; at PCNA (200 mM NaCl), 0.73 ± 0.01; at PCNA (300 mM NaCl), 0.68 ± 0.01; at PCNA (400 mM NaCl), 0.61 ± 0.02. Moreover, the ΔH on PCNA (100 mM NaCl) was -87 ± 1 kJ/mol; on PCNA (200 mM NaCl), -84 ± 3 kJ/mol; on PCNA (300 mM NaCl) it was -83.5 ± 0.9 kJ/mol; at PCNA (400 mM NaCl), -81 ± 3 kJ/mol. In addition, the “−TΔS” value on PCNA (100 mM NaCl) came to 45 ± 2 kJ/mol; on PCNA (200 mM NaCl) it was 45 ± 3 kJ/mol; at PCNA (300 mM NaCl), 46 ± 1 kJ/mol; at PCNA (400 mM NaCl), 44 ± 3 kJ/mol.
As to Ac-QTSMTDFYHS-NH2 [p21_(core) peptide (isolated p21 core motif QTSMTDFYHS)], in data set [2], the dH is -56 kJ/mol and the “stoichiometry N” value is 0.7. In data set [3], binding was put at a Kd of 34.3 µM, the dH was -88 kJ/mol and the “stoichiometry N” value is 0.71.
Turning to Ac-RRRRQTSMTDFYHSRRR-NH2 [p21_(All–R) peptide], the Kd in data set [4] came to 0.398 µM; in data set [2], 0.045 µM; in data set [5], 0.139 µM; in data set [3], 0.273 µM. For the same molecule, the dH is -81 kJ/mol in data set [4], -87 kJ/mol in data set [2], -84 kJ/mol in data set [5] and -83.5 kJ/mol in data set [3]. For the same molecule, the “stoichiometry N” value is 0.61 in data set [4], 0.8 in data set [2], 0.73 in data set [5] and 0.68 in data set [3].
As to Ac-KRKKQTSMTDFYHSRKK-NH2 [p21_(SWAP) peptide], the Kd is 0.547 µM in data set [4], 0.087 µM in data set [2], 0.206 µM in data set [5] and 0.407 µM in data set [3]. The dH in data set [4] was -74 kJ/mol; in data set [2] it was -60.8 kJ/mol; in data set [5] it was -76 kJ/mol; in data set [3], -72 kJ/mol. For the same molecule, the “stoichiometry N” value in data set [4] amounted to 0.79; in data set [2] it was 0.95; in data set [5], 0.79; in data set [3], 0.82.
As to Ac-KKKKQTSMTDFYHSKKK-NH2 [p21_(All–K) peptide], the Kd was 0.653 µM in data set [4], 0.087 µM in data set [2], 0.347 µM in data set [5] and 0.456 µM in data set [3]. In addition, the dH in data set [4] was -76 kJ/mol; in data set [2] it was -68 kJ/mol; in data set [5] it was -74 kJ/mol; in data set [3], -80 kJ/mol. The “stoichiometry N” value in data set [4] was 0.8; in data set [2], 0.92; in data set [5] it was 0.75; in data set [3] it was 0.71.
Turning to Ac-RKRRQTSMTDFYHSKRR-NH2 [p21_(140–156) peptide (wild-type p21 PIP-degron with flanking regions)], the Kd in data set [6] was found to be 0.019 µM; in data set [4], 0.606 µM; in data set [7] it was 0.579 µM; in data set [2], 0.068 µM; in data set [5] it was 0.182 µM; in data set [3] it was 0.341 µM. Moreover, the dH in data set [6] is -73.9 kJ/mol; in data set [4], -93 kJ/mol; in data set [7], -89 kJ/mol; in data set [2] it was -75.9 kJ/mol; in data set [5] it was -90 kJ/mol; in data set [3] it was -89.6 kJ/mol. In addition, the “stoichiometry N” value in data set [6] worked out at 0.77; in data set [4] it was 0.8; in data set [7], 0.72; in data set [2], 0.86; in data set [5] it was 0.86; in data set [3] it was 0.76.

As a reminder, the half-life is the time in which the quantity being followed falls by half. The term stoichiometry N denotes the number of molecules, sites or subunits per partner or assembly. As usually defined, the Kd is the concentration at which binding is half-saturated. The low end stands for a tighter complex, the high end for a looser complex.

These data come from PMC12366268 (The Febs Journal, 2025).
